The subject of series [1] is BV-2. The experiment in a line: Inhibition of LPS-activated nitric oxide production in mouse BV2 cells pre-treated for 60 mins before LPS challenge for 24 hrs by Griess assay. The class given is functional, cell-based. The method, boiled down: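 LPS-activated BV-2 microglial cells; NO production measured by Griess assay; indomethacin as positive control; results expressed as IC50 (μM).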
On the technique in general: Nitrite, measured by Griess reagent, commonly stands in for NO production.

Series [2] is described as follows: Toxicity against mouse BV2 cells assessed as effect on cell viability at 80 uM incubated for 24 hrs by MTT assay. In kind it is cell-based. The conditions noted are these: bv-2, 24 h.
The subject of series [3] is BV-2. The experiment in a line: Inhibition of LPS-activated nitric oxide production in mouse BV2 cells at 80 uM pre-treated for 60 mins before LPS challenge for 24 hrs by Griess assay. In kind it is functional.

Some results are limits rather than exact numbers.

For the compound `CC(=O)OCC[C@]1(C)CC[C@@]2(O1)[C@H](C)C(=O)[C@@H](OC(C)=O)[C@H]1[C@@](C)(COC(C)=O)[C@H](O)CC[C@@]12C`, the IC50 in series [1] turned out to be 63.7 µM. Moreover, in series [2], the Activity result is “Non-toxic”.
Regarding `CC(=O)OCC[C@]1(C)CC[C@@]2(O1)[C@H](C)C(=O)[C@@H](O)[C@H]1[C@@](C)(COC(C)=O)[C@H](O)CC[C@@]12C`, the IC50 in series [1] was 45.7 µM. Besides, the Activity entry in series [2] is listed as “Non-toxic”.
Take `CC(=O)OCC[C@]1(C)CC[C@@]2(O1)[C@H](C)C(=O)[C@@H](OC(C)=O)[C@H]1[C@@](C)(COC(C)=O)[C@H](OC(C)=O)CC[C@@]12C`: the IC50 in series [1] worked out at 48.1 µM. Besides, the Activity entry in series [2] is reported as “Non-toxic”.
For `CC(=O)OC[C@@]1(C)[C@H](OC(C)=O)CC[C@@]2(C)[C@H]1[C@H](OC(C)=O)C(=O)[C@@H](C)[C@]21CC[C@@](C)(CCO)O1` the same measures were 20.7 µM and “Non-toxic”.
For `CC(=O)OC[C@@]1(C)[C@H](OC(C)=O)CC[C@@]2(C)[C@H]1[C@H](O)C(=O)[C@@H](C)[C@]21CC[C@@](C)(CCO)O1` the same measures were 41.7 µM and “Non-toxic”.
For `CC(=O)O[C@@H]1C(=O)[C@@H](C)[C@]2(CC[C@@](C)(CCO)O2)[C@@]2(C)CC[C@@H](OC(C)=O)[C@](C)(CO)[C@H]12` the same measures were 16.2 µM and “Non-toxic”.
As to `CC(=O)OCC[C@]1(C)CC[C@@]2(O1)[C@H](C)[C@@H](O)C(=O)[C@H]1[C@@](C)(COC(C)=O)[C@H](O)CC[C@@]12C`, in series [1], the IC50 turned out to be 13.2 µM. Moreover, the Activity result in series [2] is on record as “Non-toxic”.
For `CC(=O)OCC[C@]1(C)CC[C@@]2(O1)[C@H](C)[C@@H](O)[C@@H](OC(C)=O)[C@H]1[C@@](C)(COC(C)=O)[C@H](OC(C)=O)CC[C@@]12C` the same measures were 11 µM and “Non-toxic”.
For `CC(=O)OCC[C@]1(C)CC[C@@]2(O1)[C@H](C)[C@@H](OC(C)=O)[C@@H](O)[C@H]1[C@@](C)(COC(C)=O)[C@H](OC(C)=O)CC[C@@]12C`, in that order: 10 µM and “Non-toxic”.
For `CC(=O)OC[C@@]1(C)[C@H](O)CC[C@@]2(C)[C@H]1CC(=O)[C@@H](C)[C@]21CC[C@@](C)(CCO)O1`, in that order: 36.9 µM and “Non-toxic”.
For `CC(=O)OC[C@@]1(C)[C@H](O)CC[C@]2(C)C(CCC(C)(O)CCO)=C(C)C(=O)[C@@H](O)[C@@H]12` (stereo partly drawn), the IC50 in series [1] came out at 53.6 µM. In addition, in series [2], the Activity entry is on record as “Non-toxic”.
`CC(=O)OCCC(C)(O)CCC1=C(C)C(=O)[C@@H](OC(C)=O)[C@H]2[C@@](C)(COC(C)=O)[C@H](OC(C)=O)CC[C@]12C` (stereo partly drawn): the IC50 in series [1] turned out to be 12.7 µM. Also, the Activity entry in series [2] is reported as “Non-toxic”.
Take `CC(=O)O[C@@H]1CC[C@]2(C)C(CCC(C)(O)CCO)=C(C)C(=O)[C@@H](O)[C@H]2[C@@]1(C)CO` (stereo partly drawn): in series [3], the inhibition at 80 µM is below 50%.
The same measure, in the same setting: the value for `CC(=O)OC[C@@]1(C)[C@H](O)CC[C@]2(C)C(CCC(C)(O)CCO)=C(C)C(=O)[C@@H](OC(C)=O)[C@@H]12` (stereo partly drawn) was below 50%; that for `CC(=O)OC[C@@]1(C)[C@H](OC(C)=O)CC[C@]2(C)C(CCC(C)(O)CCO)=C(C)C(=O)[C@@H](OC(C)=O)[C@@H]12` (stereo partly drawn) was 50%.
With `COc1ccc2c(c1)c(CC(=O)O)c(C)n2C(=O)c1ccc(Cl)cc1` [INDOMETHACIN], the IC50 in series [1] amounted to 35.7 µM.

The term IC50 denotes the concentration needed to halve the response being measured. By inhibition is commonly meant how much of the control response was suppressed.

For the origin of these results see ChEMBL document CHEMBL3608304, “Anti-inflammatory Labdane Diterpenoids from Leonurus macranthus” (J Nat Prod, 2015).
